Assay outcomes from PubChem.
In the library only some 1.7% were active in any assay of this set; here they are far more common.
DNMT1 block: blocks human DNA methyltransferase DNMT1; P26358; DNMT1 molecular beacon, Hinp1I cleavage, fluorescence; inhibition (reported as % activation of signal), % at 10 µM; actives 0.83% (n = 360,000); AID 588458; in the data active = inhibition above about 50%
STEP inh: STEP (human) phosphatase inhibition; P54829; recombinant STEP, OMFP fluorogenic substrate, fluorescence; inhibition, % at 20 µM; actives 0.25% (n = 360,000);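 active = inhibition at 20 µM, scaled per plate between control wells, above about 37%, limit read from the data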;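 also: 0% = DMSO with enzyme and substrate and 100% = substrate only without enzyme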
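System: STEP (striatal-enriched tyrosine phosphatase) enzyme, cell-free; medium: Bis-Tris pH 6.0 buffer with DTT, detergent; dosing: 20 µM, 1% DMSO; times: reaction 20 min, ambient temperature; detection: fluorescence, 480/540 nm; read-out basis: normalized % inhibition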
LMPTP block: LMPTP (human) inhibition; P24666; actives 0.22% (n = 360,000); inhibition, % at 20 µM; recombinant LMPTP-A, OMFP fluorogenic substrate, fluorescence intensity;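 active = compounds that cut the enzyme signal by at least half of the control window in the single-dose screen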;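 also: plate controls were DMSO wells with enzyme plus substrate for no effect and substrate without enzyme for full effect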
Target sequence (P24666 whole entry, looked up): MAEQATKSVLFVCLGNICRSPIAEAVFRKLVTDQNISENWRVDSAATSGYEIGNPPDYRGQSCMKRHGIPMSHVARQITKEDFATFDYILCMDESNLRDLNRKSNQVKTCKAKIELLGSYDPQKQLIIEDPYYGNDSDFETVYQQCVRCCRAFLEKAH
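Test system – LMPTP-A enzyme · Amount – LMPTP-A at 0.625 nM final in the reaction · Buffer or medium – Bis-Tris pH 6.0, DTT, detergent · Reagent – OMFP 400 µM · Doses – single 20 µM dose · Schedule – reaction 50 min, room temperature, dark · Detection – fluorescence intensity of OMFP turnover product · Evaluation – percent inhibition versus substrate-only and uninhibited controls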
SUMO1 PPI mod: alters human SUMO1 binding to SIM partners; AID 602429; actives 0.33% (n = 360,000); SUMO1 binding to a labelled peptide, TR-FRET, 1 h; P63165; inhibition, % at 20 µM; in the data active = inhibition above about 37%
Target sequence (P63165 whole entry, looked up): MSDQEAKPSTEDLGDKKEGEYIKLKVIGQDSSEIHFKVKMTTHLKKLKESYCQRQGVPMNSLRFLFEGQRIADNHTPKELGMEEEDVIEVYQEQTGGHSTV
Scp1 inh: blocks human Scp-1 phosphatase activity; Q9GZU7; Recombinant Scp1, phosphopeptide, malachite green phosphate absorbance; inhibition, % at 20 µM; actives 0.88% (n = 340,000); AID 493091;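 active = inhibition above about 50% at 20 µM, limit read from the data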;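 also: plate controls were DMSO wells with enzyme for no effect and wells lacking enzyme for full effect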
Target sequence (Q9GZU7 76-261 limits assumed): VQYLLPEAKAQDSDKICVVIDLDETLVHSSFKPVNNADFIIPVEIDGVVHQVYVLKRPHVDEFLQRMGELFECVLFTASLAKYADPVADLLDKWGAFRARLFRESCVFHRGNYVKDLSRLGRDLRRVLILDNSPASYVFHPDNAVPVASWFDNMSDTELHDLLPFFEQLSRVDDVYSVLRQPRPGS
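Incubation: 45 min enzyme reaction at room temperature / System: truncated SCP-1 phosphatase (76-261aa) / Reagent: Phospho 17-mer peptide substrate / Buffer or medium: Acidic Tris acetate buffer with magnesium and detergent / Signal: absorbance at 630 nm / Doses: one concentration, 20 µM, with 1.0% DMSO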
Scp-1 conf: Scp-1 (human) inhibition, single-dose confirmed | shares compounds with Scp1 inh | recombinant SCP-1 catalytic domain, phosphate release, malachite green absorbance | inhibition, % at 20 µM | actives 61% (n = 2,500) | AID 540281;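 also: plate controls were DMSO with enzyme for no effect and buffer wells lacking enzyme for full effect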
Scp-1 MG ctr: colorimetric interference in Scp-1 counter-screen | 2,500 tested, under 10 active | AID 540313 | Colorimetric interference counterscreen, malachite green absorbance 630 nm | shares compounds with Scp1 inh | apparent inhibition (interference), % at 20 µM;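 also: compounds added after enzyme reaction finished so only phosphate colour detection is probed; plate controls were DMSO wells with completed Scp-1 reaction for no effect and substrate wells lacking enzyme for full effect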
Scp1 DSF: validation of human Scp-1 inhibitors by thermal shift binding. Recombinant SCP1, Sypro Orange thermal shift Tm. thermal shift relative to vanadate control, % at 40 µM. actives 25% (n = 1,500). shares compounds with Scp1 inh;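 active = substances whose mean melting-temperature shift, as a percentage of the reference inhibitor's shift, reaches about 5.3%, limit read from the data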;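 also: 0% = Tm of DMSO wells and 100% = Tm with sodium orthovanadate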
DNMT1 confirm: DNMT1 inhibition confirmation, single concentration; shares compounds with DNMT1 block; DNMT1 molecular beacon HinP1I cleavage, fluorescence; inhibition, % at 10 µM; actives 8% (n = 2,300);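 active = average inhibition of at least 30% in the single-concentration confirmation test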
Beacon interf: counter-screen for DNMT1 inhibitors: spectral interference | activation (fluorescence interference), % at 10 µM | DNMT1 molecular beacon spectral interference counterscreen, fluorescence 485/520 | AID 602387 | actives 1% (n = 2,300) | shares compounds with DNMT1 block;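 active = activation of at least 30% at 10 µM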;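 also: DNMT1 catalytic domain with a HinP1I cleavage step and a FAM/dabcyl DNA beacon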
STEP inh conf: confirmation of human STEP phosphatase inhibitors | shares compounds with STEP inh | recombinant STEP, OMFP fluorogenic substrate, fluorescence | inhibition, % at 20 µM | actives 32% (n = 520); call rule not given here;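 also: 0% = enzyme with substrate plus DMSO and 100% = substrate without enzyme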
Numbers without * were called inactive; / = no result shown.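 The calls were made as follows, unless noted: active = inhibition of at least 30% at 20 µM; inactive = the rest.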

SMILES	DNMT1 block	STEP inh	LMPTP block	SUMO1 PPI mod	Scp1 inh	Scp-1 conf	Scp-1 MG ctr	Scp1 DSF	DNMT1 confirm	Beacon interf	STEP inh conf
CCOc1ccc(C(=O)N/N=C/c2cc([N+](=O)[O-])cs2)cc1	48	91*	71*	-5	107*	82*	-18	1	2	2	14
CCN(CC)C(=O)c1ccc2c(=O)n(Cc3ccc4c(c3)OCO4)c(=S)[nH]c2c1	2	1	0	-7	-17	/	/	/	/	/	/
COc1cccc(C(=O)Nc2cccc(NC(=O)c3ccccc3Cl)c2)c1	-1	0	0	0	-6	/	/	/	/	/	/
O=C(N/N=C/c1ccc(F)cc1)c1cc(-c2ccc3c(c2)OCO3)n[nH]1	14	42*	27	21	56*	35*	-21	-22	/	/	36*
O=C(CCl)N1N=C(c2cccs2)CC1c1ccco1 (centres undefined)	14	-2	-2	-9	-3	/	/	/	/	/	/
C=CCNC(=O)c1ccc(Cn2c(=S)[nH]c3cc4c(cc3c2=O)OCO4)cc1	1	47*	49	17	86*	58*	-18	-22	/	/	6
O=C(NCCN1CCNC1=O)C1CCC(=O)N(Cc2cccc(C(F)(F)F)c2)C1 (centres undefined)	-1	-2	-2	-2	-1	-19	-16	/	/	/	/
COc1ccc(CCN(Cc2ccccn2)C(=S)Nc2cccc(C)c2)cc1OC	8	-1	-1	1	-6	/	/	/	/	/	/
CCOc1ncccc1C(=O)NCC(c1ccco1)N1CCCCC1 (centres undefined)	-1	0	-2	-4	-3	/	/	/	/	/	/
CC(C)C(=O)Nc1ccc(-c2nc3cccnc3o2)cc1	1	0	-1	-3	-1	/	/	/	/	/	/
O=C(O)C(S)C(S)C(=O)O (centres undefined)	86*	50*	40	23	96*	65*	-15	-2	/	/	101*
C[C@H](NC(=O)C[C@@H]1CC[C@H]2[C@@H](COC[C@H](O)CN2Cc2ccc(C(F)(F)F)cc2)O1)c1ccccc1	/	/	-1	1	/	/	/	/	/	/	/
O=C(O)c1ccccc1-c1ccccc1C(=O)Nc1ccc(-c2nc3cc(Cl)ccc3o2)cc1	-3	0	1	26	-3	/	/	/	/	/	/
COc1ccc(C2=NN(C(=O)CCCC(=O)O)C(c3cn(-c4ccccc4)nc3-c3ccccc3)C2)cc1 (centres undefined)	2	70*	39	11	97*	86*	-9	-35	/	/	14
O=C(N/N=C/c1cccc([N+](=O)[O-])c1)c1ccc(Br)cc1	20	73*	65*	-7	98*	86*	-8	-2	/	/	17*
Cc1ccc(-c2nc(NC(=O)CSc3cc(C)c4ccccc4n3)ns2)cc1	90*	70*	66*	25	106*	84*	-9	1	3	-4	50*
CCOc1ccc(/C=N/NC(=O)c2cc3c(OC)cccc3[nH]2)cc1	83*	89*	25	15	79*	58*	-13	6.4*	4	-3	41*
Cc1sc2ncnc(N3CCC(C(=O)Nc4cc(C(F)(F)F)ccc4OCC(F)(F)F)CC3)c2c1C	-12	3	-1	-2	-1	/	/	/	/	/	/
O=C(O)CN1C(=O)/C(=C\c2ccc(OC(=O)c3ccco3)cc2)SC1=S	0	15	2	-26	6	/	/	/	/	/	/
Cc1c(Cc2ccccc2)c(=O)oc2c(C)c(OCC(=O)NCC3CCC(C(=O)O)CC3)ccc12 (centres undefined)	-2	65*	46	5	85*	56*	-17	-33	/	/	29
C=CCn1c(COc2ccc(F)cc2)nnc1SCC(=O)NC(=O)NCc1ccco1	74*	4	15	3	61*	56*	-10	-16	7	3	/
Cc1cc(C)c(C)c(OCCn2ccnc2)c1	6	-3	0	0	-4	/	/	/	/	/	/
O=C(NCc1ccco1)c1ccc2nc([C@@H]3O[C@H](CO)[C@H](O)[C@H](O)[C@H]3O)[nH]c2c1	1	2	-1	2	/	/	/	/	/	/	/
NC(=O)CC(NC(=O)Cc1cccc2ccccc12)c1ccc(NC2CCCC2)c([N+](=O)[O-])c1 (centres undefined)	16	-2	1	0	-6	/	/	/	/	/	/
N#Cc1ccccc1S(=O)(=O)N1CCN(C(=O)c2cc3c(s2)CCC3)CC1	56*	28	42	10	98*	70*	-13	-17	4	1	/
SMILES	DNMT1 block	STEP inh	LMPTP block	SUMO1 PPI mod	Scp1 inh	Scp-1 conf	Scp-1 MG ctr	Scp1 DSF	DNMT1 confirm	Beacon interf	STEP inh conf
CN(C)c1ccc(C(=O)OCC(=O)Nc2ccc(S(N)(=O)=O)cc2)cc1	7	40*	18	58*	99*	75*	-16	11*	/	/	101*
N=c1c2ccccc2nnn1-c1ccc(C(F)(F)F)cc1	24	94*	68*	-6	73*	62*	-11	-5	/	/	17
Cc1c(CC(=O)O)c(=O)oc2c(C)c(OCc3ccccc3Br)ccc12	2	98*	49	25	91*	62*	-14	-62	/	/	65*
CNc1[nH]c(=O)[nH]c(=O)c1N=Nc1cc(Cl)ccc1Cl	4	48*	3	-6	108*	73*	-11	-6	/	/	16
CCC(=O)N1N=C(c2ccc(Cl)cc2)CC1c1ccco1 (centres undefined)	-1	4	-1	-3	-10	/	/	/	/	/	/
O=C(Nc1ccc2nn(-c3ccccc3)nc2c1)c1ccco1	-11	-2	2	-10	-9	/	/	/	/	/	/
Cc1c(CC(=O)NCCCCCC(=O)O)c(=O)oc2c(C)c3oc4c(c3cc12)CCCC4	-1	97*	18	2	94*	94*	1	-11	/	/	89*
O=C(CCS(=O)(=O)c1ccc(Br)cc1)NCc1ccc(F)cc1	51*	40*	2	33	81*	41*	-11	-13	0	3	25
O=C(/C=C/c1cccc([N+](=O)[O-])c1)Nc1ccc(NC(=O)c2cccs2)cc1	44	45*	56*	0	75*	74*	-10	15*	/	/	18
